13 compounds from ChEMBL document CHEMBL1158357, “Synthesis of [1,2,4]triazolo[1,5-a]pyridines of potential PGE2 inhibitory properties” (2009) can be followed below.

Test [1] concerns Rattus norvegicus. The test can be described thus: Antiinflammatory activity in Wistar albino rat assessed as inhibition of carrageenan-induced paw edema volume at 50 mg/kg, po administered 1 hr prior to carrageenan challenge measured after 1 hr. The class given is functional. In general terms: Carrageenan injected into the paw causes an acute inflammation.
The subject of test [2] is Rattus norvegicus. In words: Antiinflammatory activity in Wistar albino rat assessed as inhibition of carrageenan-induced paw edema volume at 50 mg/kg, po administered 1 hr prior to carrageenan challenge measured after 4 hrs relative to indomethacin. Type of test: functional. Also noted: scale not given: the % may be the effect or the level left.
Test [3] deals with Rattus norvegicus. The test can be described thus: Antiinflammatory activity in Wistar albino rat assessed as inhibition of carrageenan-induced paw edema volume at 50 mg/kg, ip administered 1 hr prior to carrageenan challenge measured after 2 hrs. Also noted: scale not given: the % may be the effect or the level left. To be noted: route intraperitoneal.
The subject of test [4] is Rattus norvegicus. The test can be described thus: Antiinflammatory activity in Wistar albino rat assessed as inhibition of carrageenan-induced paw edema volume at 50 mg/kg, ip administered 1 hr prior to carrageenan challenge measured after 3 hrs. Also noted: scale not given: the % may be the effect or the level left. To be noted: route intraperitoneal.
The subject of test [5] is Rattus norvegicus. The test can be described thus: Antiinflammatory activity in Wistar albino rat assessed as inhibition of carrageenan-induced paw edema volume at 50 mg/kg, po administered 1 hr prior to carrageenan challenge measured after 4 hrs. Also noted: scale not given: the % may be the effect or the level left.
Test [6] has as its system Rattus norvegicus. The test can be described thus: Antiinflammatory activity in Wistar albino rat assessed as inhibition of carrageenan-induced paw edema volume at 50 mg/kg, ip administered 1 hr prior to carrageenan challenge measured after 4 hrs. To be noted: route intraperitoneal.
Test [7] concerns Rattus norvegicus. The test can be described thus: Antiinflammatory activity in Wistar albino rat assessed as inhibition of carrageenan-induced paw edema volume at 50 mg/kg, po administered 1 hr prior to carrageenan challenge measured after 2 hrs. Type of test: functional.
Test [8] concerns Rattus norvegicus. The test can be described thus: Antiinflammatory activity in Wistar albino rat assessed as inhibition of carrageenan-induced paw edema volume at 50 mg/kg, po administered 1 hr prior to carrageenan challenge measured after 3 hrs. The class given is functional.
In test [9] the test system is Rattus norvegicus. The test can be described thus: Antiinflammatory activity in Wistar albino rat assessed as inhibition of carrageenan-induced paw edema volume at 50 mg/kg, ip administered 1 hr prior to carrageenan challenge measured after 1 hr. Also on record: scale not given: the % may be the effect or the level left. To be noted: route intraperitoneal.
Test [10] has as its system Rattus norvegicus. In words: Antiinflammatory activity against carrageenan-induced inflammation in albino rat air pouch model assessed as PGE2 level at 50 mg/kg, po administered […] before carrageenan challenge measured after 6 hrs. The class given is functional. Put shortly: (§1)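 Male albino rats (200–250 g), 6 per group. A dorsal air pouch was made with 20 ml air s.c. on day 1, 10 ml two days later and 10 ml on day 5. Next day, rats were dosed orally in saline with a few drops of Tween 80 (controls: sterile saline), then given 2 ml 1% carrageenan in saline into the pouch. Exudate was aspirated 6 h later under ether, stored at -20 °C, and PGE2 measured by ELISA kit.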

Test [11] relates to Rattus norvegicus. The test can be described thus: Antiinflammatory activity against carrageenan-induced inflammation in albino rat air pouch model assessed as PGE2 level at 10 mg/kg, po administered […] before carrageenan challenge measured after 6 hrs. The class given is functional. Summed up:
as §1

`CCn1c([S-])n[n+]2c(N)c(C#N)c(-c3ccc(N4CCOCC4)cc3)c(C#N)c12`: the Activity in the test on Rattus norvegicus [1] was found to be 0.118 mL; with Rattus norvegicus [2] it was 81.1%; in the test on Rattus norvegicus [3] it was 30.1%; in the test with Rattus norvegicus [4], 38.1%; in the test with Rattus norvegicus [5] it was 55%; in the test with Rattus norvegicus [6] it was 0.317 mL. Further, the Activity with Rattus norvegicus [7] was 0.232 mL; in the test with Rattus norvegicus [8] it was 0.322 mL; in the test with Rattus norvegicus [9] it was 43%.

In the case of `C=CCn1c([S-])n[n+]2c(N)c(C#N)c(-c3ccc(N4CCOCC4)cc3)c(C#N)c12`, the Activity was found to be 0.188 mL with Rattus norvegicus [1]; 89.4% in the test with Rattus norvegicus [2]; 19.3% in the test on Rattus norvegicus [3]; 25.6% in the test on Rattus norvegicus [4]; 60.6% in the test with Rattus norvegicus [5]; 0.278 mL in the test on Rattus norvegicus [6]. Further, the Activity worked out at 0.268 mL with Rattus norvegicus [7], 0.387 mL in the test with Rattus norvegicus [8] and 9.2% in the test on Rattus norvegicus [9].

In the case of `CCn1c([S-])n[n+]2c(N)c(C#N)c(-c3ccccc3OCCOc3ccccc3-c3c(C#N)c(N)[n+]4nc([S-])n(CC)c4c3C#N)c(C#N)c12`, the Activity in the test on Rattus norvegicus [1] stood at 0.188 mL; with Rattus norvegicus [2], 114%; with Rattus norvegicus [3], 30.1%; in the test with Rattus norvegicus [4] it was 40%; with Rattus norvegicus [5], 77.3%; with Rattus norvegicus [10], 87.67 pg/mL. Also, the Activity in the test on Rattus norvegicus [6] amounted to 0.16 mL; in the test on Rattus norvegicus [7], 0.232 mL; in the test with Rattus norvegicus [8], 0.312 mL; in the test with Rattus norvegicus [9], 9.2%.

Consider `Cn1c([S-])n[n+]2c(N)c(C#N)c(-c3ccccc3OCCCOc3ccccc3-c3c(C#N)c(N)[n+]4nc([S-])n(C)c4c3C#N)c(C#N)c12`, for which the Activity was determined as 0.19 mL in the test with Rattus norvegicus [1]; 110.9% with Rattus norvegicus [2]; 22.6% with Rattus norvegicus [3]; 41% in the test on Rattus norvegicus [4]; 75.2% in the test on Rattus norvegicus [5]; 92.17 pg/mL in the test on Rattus norvegicus [10]. The Activity in the test with Rattus norvegicus [6] came to 0.175 mL; with Rattus norvegicus [7], 0.257 mL; in the test on Rattus norvegicus [8], 0.307 mL; in the test with Rattus norvegicus [9], 8.2%.

Regarding `C=CCn1c([S-])n[n+]2c(N)c(C#N)c(-c3ccc(N4CCCCC4)cc3)c(C#N)c12`, the Activity in the test on Rattus norvegicus [1] turned out to be 0.16 mL; in the test on Rattus norvegicus [2] it was 101%; in the test with Rattus norvegicus [3], 7.5%; in the test with Rattus norvegicus [4], 35%; with Rattus norvegicus [5], 68.5%; in the test on Rattus norvegicus [10] it was 94.5 pg/mL. The Activity with Rattus norvegicus [6] was 0.222 mL; in the test on Rattus norvegicus [7], 0.307 mL; with Rattus norvegicus [8] it was 0.338 mL; in the test on Rattus norvegicus [9] it was 22.7%.

Regarding `CN1CCN(c2ccc(-c3c(C#N)c(N)[n+]4nc([S-])n(C)c4c3C#N)cc2)CC1`, the Activity in the test on Rattus norvegicus [1] was 0.172 mL; in the test on Rattus norvegicus [2] it was 54%; in the test on Rattus norvegicus [3], 13.6%; with Rattus norvegicus [4], 38.1%; in the test with Rattus norvegicus [5], 36.6%; in the test with Rattus norvegicus [6], 0.447 mL. The Activity in the test on Rattus norvegicus [7] was determined as 0.287 mL; in the test with Rattus norvegicus [8], 0.322 mL; with Rattus norvegicus [9], 16.9%.

As to `CCn1c([S-])n[n+]2c(N)c(C#N)c(-c3ccc(N4CCCCC4)cc3)c(C#N)c12`, the Activity in the test on Rattus norvegicus [1] is 0.142 mL; in the test with Rattus norvegicus [2], 90.6%; with Rattus norvegicus [3] it was 66.9%; in the test on Rattus norvegicus [4], 55.8%; in the test on Rattus norvegicus [5] it was 61.4%; with Rattus norvegicus [6], 0.272 mL. In addition, the Activity with Rattus norvegicus [7] was 0.11 mL; in the test on Rattus norvegicus [8], 0.23 mL; with Rattus norvegicus [9], 31.4%.

With `N#Cc1c(-c2ccc(N3CCCCC3)cc2)c(C#N)c2n(Cc3ccccc3)c([S-])n[n+]2c1N`, the Activity turned out to be 0.192 mL with Rattus norvegicus [1]; 99.4% in the test on Rattus norvegicus [2]; 2.1% in the test with Rattus norvegicus [3]; 39.8% in the test on Rattus norvegicus [4]; 67.4% in the test on Rattus norvegicus [5]; 102.33 pg/mL in the test on Rattus norvegicus [10]. Further, the Activity in the test with Rattus norvegicus [6] came out at 0.23 mL; in the test on Rattus norvegicus [7], 0.325 mL; in the test with Rattus norvegicus [8], 0.313 mL; in the test with Rattus norvegicus [9], 7.2%.

As for `COc1ccc2c(c1)c(CC(=O)O)c(C)n2C(=O)c1ccc(Cl)cc1` [INDOMETHACIN], the Activity was determined as 0.09 mL in the test on Rattus norvegicus [1]; 52.4% in the test with Rattus norvegicus [3]; 65.4% in the test on Rattus norvegicus [4]; 98.33 pg/mL with Rattus norvegicus [11]; 67.8% in the test with Rattus norvegicus [5]; 0.227 mL with Rattus norvegicus [6]. Besides, the figures for the Activity in the test with Rattus norvegicus [7], with Rattus norvegicus [8] and in the test with Rattus norvegicus [9] were 0.158 mL, 0.18 mL and 56.5%, respectively.

On to `Cn1c([S-])n[n+]2c(N)c(C#N)c(-c3ccc(N4CCOCC4)cc3)c(C#N)c12`, for which the Activity in the test with Rattus norvegicus [1] is 0.203 mL; with Rattus norvegicus [2] it was 67%; in the test on Rattus norvegicus [3], 17.2%; with Rattus norvegicus [4] it was 41.7%; with Rattus norvegicus [5], 45.4%; in the test on Rattus norvegicus [6], 0.385 mL. The results for the Activity with Rattus norvegicus [7], in the test with Rattus norvegicus [8] and in the test with Rattus norvegicus [9] were 0.275 mL, 0.303 mL and 1.9%, respectively.

As for `Cn1c([S-])n[n+]2c(N)c(C#N)c(-c3ccccc3OCCOc3ccccc3-c3c(C#N)c(N)[n+]4nc([S-])n(C)c4c3C#N)c(C#N)c12`, the Activity was 0.097 mL in the test on Rattus norvegicus [1]; 86.4% in the test on Rattus norvegicus [2]; 11.7% with Rattus norvegicus [3]; 28.8% with Rattus norvegicus [4]; 58.6% in the test with Rattus norvegicus [5]; 0.292 mL in the test on Rattus norvegicus [6]. Further, the Activity worked out at 0.293 mL in the test on Rattus norvegicus [7], 0.37 mL with Rattus norvegicus [8] and 53.1% with Rattus norvegicus [9].

For `Cn1c([S-])n[n+]2c(N)c(C#N)c(-c3ccc(N4CCCCC4)cc3)c(C#N)c12`, the Activity was found to be 0.202 mL in the test on Rattus norvegicus [1]; 75.4% with Rattus norvegicus [2]; 10.2% with Rattus norvegicus [3]; 32.1% in the test with Rattus norvegicus [4]; 51.1% in the test with Rattus norvegicus [5]; 0.345 mL with Rattus norvegicus [6]. Moreover, the Activity was found to be 0.298 mL in the test with Rattus norvegicus [7], 0.353 mL in the test on Rattus norvegicus [8] and 2.4% in the test with Rattus norvegicus [9].

Consider `N#Cc1c(-c2ccc(N3CCOCC3)cc2)c(C#N)c2n(Cc3ccccc3)c([S-])n[n+]2c1N`, for which the Activity in the test on Rattus norvegicus [1] was determined as 0.207 mL; in the test on Rattus norvegicus [2], 58%; in the test with Rattus norvegicus [3] it was 1.2%; in the test on Rattus norvegicus [4], 6.7%; in the test with Rattus norvegicus [5], 39.3%; in the test on Rattus norvegicus [6], 0.428 mL. Besides, the results for the Activity in the test on Rattus norvegicus [7], in the test with Rattus norvegicus [8] and in the test on Rattus norvegicus [9] were 0.328 mL, 0.485 mL and 0%, respectively.
